Results as given in ChEMBL document CHEMBL4138058, “Design and synthesis of novel selective estrogen receptor degradation inducers based on the diphenylheptane skeleton” (Medchemcomm, 2017).
Calls of active or inactive are those of the source. No cut-off for these calls is given here.

What was measured:
[1] = target: T1, Estrogen receptor (Homo sapiens) (UniProt P03372); experiment: Downregulation of ERalpha expression in human MCF7 cells at 3 uM after 6 hrs by Western blot method relative to beta-actin; type: cell-based
T1 sequence (whole entry): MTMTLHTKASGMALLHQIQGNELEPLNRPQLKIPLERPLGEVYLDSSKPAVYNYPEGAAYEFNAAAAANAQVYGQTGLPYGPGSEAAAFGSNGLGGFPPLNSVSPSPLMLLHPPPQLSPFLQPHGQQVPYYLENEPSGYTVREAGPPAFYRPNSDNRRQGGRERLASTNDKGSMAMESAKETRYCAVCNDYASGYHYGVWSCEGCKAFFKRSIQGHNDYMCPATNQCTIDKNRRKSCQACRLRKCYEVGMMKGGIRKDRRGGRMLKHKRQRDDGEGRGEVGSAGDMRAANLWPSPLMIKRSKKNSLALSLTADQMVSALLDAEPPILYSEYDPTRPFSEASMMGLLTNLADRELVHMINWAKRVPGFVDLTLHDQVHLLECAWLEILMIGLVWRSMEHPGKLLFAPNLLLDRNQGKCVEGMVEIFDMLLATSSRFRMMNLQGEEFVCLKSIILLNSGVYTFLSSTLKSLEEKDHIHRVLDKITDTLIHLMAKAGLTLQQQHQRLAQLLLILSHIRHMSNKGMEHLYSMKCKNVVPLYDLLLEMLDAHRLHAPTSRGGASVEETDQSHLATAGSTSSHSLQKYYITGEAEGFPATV
How it was run: (§1)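 MCF-7 cells kept in DMEM with 10% FBS, kanamycin and 10 μg/mL insulin, then exposed to compounds for 6 h. Lysates made in SDS buffer (0.1 M Tris-HCl pH 8.0, 10% glycerol, 1% SDS), boiled, BCA-normalized and run on SDS-PAGE. Blots probed with anti-ERα, AR, AhR or VDR and β-actin or lamin B. Chemiluminescence quantified as target/loading-protein ratio; means ± S.E., n=3.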

[2] = target: T2, Estrogen receptor (Homo sapiens, UniProt P03372); experiment: Displacement of Fluormone ES2 Green from full-length untagged human ERalpha expressed in insect cells after 2 hrs by fluorescence polarization assay
T2 sequence (P03372 whole entry): T1 sequence (whole entry)

[3] = target: T1, Estrogen receptor (Homo sapiens); experiment: Downregulation of ERalpha expression in human MCF7 cells at 10 uM after 6 hrs by Western blot method relative to beta-actin; type: cell-based; how it was run: as §1
[4] = target: T1, Estrogen receptor (Homo sapiens); experiment: Downregulation of ERalpha expression in human MCF7 cells at 1 uM after 6 hrs by Western blot method relative to beta-actin; type: cell-based; how it was run: as §1
[5] = target: T1, Estrogen receptor (Homo sapiens); experiment: Displacement of Fluormone ES2 Green from full-length untagged human ERalpha expressed in insect cells at 1 uM after 2 hrs by fluorescence polarization assay
How it was run: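 Competitive fluorescence polarization binding to ERα run with a commercial kit per manufacturer's instructions. Compounds taken from 10 mM DMSO stock. mP read at 470 nm excitation and 535 nm emission. Fraction bound correlated with mP and plotted against competitor concentration.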

[6] = target: T1, Estrogen receptor (Homo sapiens); experiment: Antagonist activity at GAL4-fused human ERalpha LBD expressed in HEK293 cells assessed as inhibition of 17beta-estradiol-induced transcriptional activation at 10 uM after 16 to 20 hrs by luciferase reporter gene assay relative to control; type: cell-based
How it was run: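 HEK293 cells grown in phenol red-free DMEM with 10% FBS at 37 °C, 5% CO2. Calcium phosphate co-transfection with GAL4-hERα LBD plasmid, MH100x4-tk-luciferase reporter and β-galactosidase normalization plasmid. Compounds added 8 h post-transfection with 0.3 nM 17β-estradiol; harvested 16–20 h later. Luciferase normalized to β-galactosidase; means of triplicate assays.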

Structure (SMILES)	Activity [1] [%]	IC50 [2] [nM]	Activity [3] [%]	Activity [4] [%]	inhibition [5]	inhibition [6] [%]
CCCC(CCC)(c1ccc(O)c(C)c1)c1ccc(OCCN(C)C)c(C)c1	115	313	100	109	–	–
CCCCOc1ccc(C(CCC)(CCC)c2ccc(O)c(C)c2)cc1C	82	87	68	84	–	–
CCCC(CCC)(c1ccc(O)c(C)c1)c1ccc(OCCN)c(C)c1	154	78	150	145	–	–
CCCC(CCC)(c1ccc(O)c(C)c1)c1ccc(OCC)c(C)c1	96	40	87	95	–	–
CCCCCCOc1ccc(C(CCC)(CCC)c2ccc(O)c(C)c2)cc1C	95	168	86	89	–	–
CCCCCCCCCCCCOc1ccc(C(CCC)(CCC)c2ccc(O)c(C)c2)cc1C	111	–	96	128	inactive	61
CCCCCCCCCCOc1ccc(C(CCC)(CCC)c2ccc(O)c(C)c2)cc1C	120	–	106	118	inactive	–
CCCCCCNCCOc1ccc(C(CCC)(CCC)c2ccc(O)c(C)c2)cc1C	185	78	112	185	–	–
CCCCCCCCOc1ccc(C(CCC)(CCC)c2ccc(O)c(C)c2)cc1C	105	400	105	105	–	–

The remaining molecules from weak to strong by IC50 [2], led by results:

Activity [1] [%]	IC50 [2] [nM]	Activity [3] [%]	Activity [4] [%]	inhibition [5]	inhibition [6] [%]	Structure (SMILES)
82	20	70	92	–	–	CCCCCCCCCCCCCCCCNCCOc1ccc(C(CCC)(CCC)c2ccc(O)c(C)c2)cc1C
79	7.3	70	80	–	–	CCCC(CCC)(c1ccc(O)c(C)c1)c1ccc(O)c(C)c1
83	4.9	68	93	–	–	CCCCCCCCCCCCNCCOc1ccc(C(CCC)(CCC)c2ccc(O)c(C)c2)cc1C
112	2.4	69	111	–	–	CCCCCCCCNCCOc1ccc(C(CCC)(CCC)c2ccc(O)c(C)c2)cc1C
